Active and inactive are the calls of the source.
Columns and labels:
[1] = molecular target: Glycine receptor alpha-3/beta (Homo sapiens) (UniProt O75311+P48167); experiment: Positive allosteric modulation of human glycine alpha3beta receptor expressed in HEK293T cells assessed as compound concentration required to induce up to 3-fold leftward shift in glycine-induced increase in chloride ion flux after 4 mins by Schild plot analysis; format: cell-based
How it was run: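 HEK293T cells stably expressing human GlyRα3β, ~12000 cells/well, plated overnight and loaded with membrane potential blue dye. Glycine 1:2 dilution series premixed with compound at varying concentrations in HEPES/NaCl/mannitol buffer, pH 7.4. FLIPR fluorescence read 4 min and processed as AUC over baseline. mEC₃ is the lowest tested concentration giving a ≥3-fold leftward shift of glycine EC₅₀.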

[2] = Intrinsic clearance in mouse liver microsomes up to 40 mins in presence of NADPH; format: ADME, microsome; conditions: read-out: CLH
[3] = Passive apparent permeability in MDCK cells; format: ADME, cell-based, Canis lupus familiaris; conditions: dog
How it was run: (§1)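 Bidirectional transport at 5 μM, in triplicate, across MDCK cells carrying control vector, human MDR1 or human ABCG2 (BCRP). Passive Papp is the mean of both directions in vector-control cells. Efflux ratios come from the MDR1 and BCRP lines.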

human MDR1 = experiment: Efflux ratio of passive apparent permeability in MDCK cells harboring human MDR1; format: ADME, cell-based, Canis lupus familiaris; conditions: dog; how it was run: as §1
human BCRP = experiment: Efflux ratio of passive apparent permeability in MDCK cells harboring human BCRP; format: ADME, cell-based, Canis lupus familiaris; conditions: dog; how it was run: as §1
Mus musculus [4] = species on record: Mus musculus; experiment: Ex vivo positive allosteric modulation of glycine receptor in C57BL/6 mouse spinal cord assessed as potentiation of glycine-induced post synaptic current amplitude at 0.5 uM at holding potential of -60 mV after 10 mins in presence of sodium channel inhibitor TTX/AMPA/kainate receptor antagonist CNQX/GABAa receptor antagonist bicuculline/NMDA receptor antagonist APV by electrophysiology method relative to glycine alone
How it was run: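 Adult mouse spinal cord slices; dorsal horn neurons in laminae I–II were identified histologically and confirmed glycinergic by focal glycine (20 μM) with strychnine (10 μM) reversal. Postsynaptic current amplitude was recorded with glycine 20 μM alone, then with glycine plus compound at 0.5 μM, then with strychnine added. The readout is the mean ratio of PSC amplitude (compound + glycine / glycine alone), n = 5.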

[5] = Ratio of unbound Cmax in mouse brain to EC50 for glycine alpha3 receptor in mouse model of spared nerve injury-induced tactile allodynia at 10 mg/kg, po
How it was run: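 Mice dosed orally; unbound brain Cmax is total brain concentration × brain fraction unbound, sampled at multiple time points. It is divided by EC₅₀ for potentiation of mouse GlyRα3.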

[6] = Oral bioavailability in mouse at 10 mg/kg; format: ADME, organism-based; conditions: in vivo
[7] = molecular target: T1, Glycine receptor subunit alpha-3 (Homo sapiens, UniProt O75311); experiment: Positive allosteric modulation of human glycine alpha3 receptor expressed in HEK293T cells assessed as potentiation of glycine-induced increase in chloride ion flux after 4 mins by membrane potential blue dye based FLIPR assay; format: cell-based, HEK-293T
T1 sequence (O75311 whole entry): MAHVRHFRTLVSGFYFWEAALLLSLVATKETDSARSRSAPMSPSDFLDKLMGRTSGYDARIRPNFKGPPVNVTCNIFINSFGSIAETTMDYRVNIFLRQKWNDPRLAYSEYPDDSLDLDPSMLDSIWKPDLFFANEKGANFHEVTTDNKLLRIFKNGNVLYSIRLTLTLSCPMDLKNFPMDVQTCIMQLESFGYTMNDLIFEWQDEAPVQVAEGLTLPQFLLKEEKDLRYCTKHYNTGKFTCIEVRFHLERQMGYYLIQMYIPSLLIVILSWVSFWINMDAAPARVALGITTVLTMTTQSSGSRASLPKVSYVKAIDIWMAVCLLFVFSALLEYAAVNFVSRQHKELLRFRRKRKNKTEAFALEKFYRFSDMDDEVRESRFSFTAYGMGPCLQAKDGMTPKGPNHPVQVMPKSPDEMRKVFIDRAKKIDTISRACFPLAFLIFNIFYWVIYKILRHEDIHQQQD

[8] = molecular target: T1, Glycine receptor subunit alpha-3; experiment: Binding affinity to human glycine alpha3 receptor expressed in HEK293T cells by SPR assay; design: species or system HEK-293T
Mus musculus [9] = experiment: Antiallodynic activity in mouse model of spared nerve injury-induced tactile allodynia assessed as tactile threshold at 20 mg/kg, po measured 60 mins post dose by Von Frey filament assay (reference value: 0.82 +/- 0.19 g); format: functional
[10] = Ratio of unbound Cmax in mouse brain to EC50 for glycine alpha3 receptor in mouse model of spared nerve injury-induced tactile allodynia at 20 mg/kg, po
[11] = Intrinsic clearance in human liver microsomes; format: ADME, microsome; conditions: read-out: CLH

## CN1C(=O)[C@@H]2CN(S(=O)(=O)c3ccc4occc4c3)C[C@@H]2c2cnccc21
[1]
  MEC: 0.2 µM
[2]
  microsomal CLint: 188 µL/min/mg
[3]
  Papp: 69 ×10⁻⁶ cm/s
Human MDR1
  efflux ratio: 1.5
Human BCRP
  efflux ratio: 1.1
Mus musculus [4]
  fold change (FC): 4.4
[5]
  Ratio: 1.2
[6]
  bioavailability: 100%
[7]
  EC50: 450 nM
[8]
  Kd: 190 nM
Mus musculus [9]
  Activity: 1.53 g

## CN1C(=O)[C@H]2CN(S(=O)(=O)c3ccc4occc4c3)C[C@H]2c2cnccc21
[1]
  MEC: > 25 µM
[7]
  EC50: 20000 to 25000 nM
[8]
  Kd: > 20000 nM
Mus musculus [9]
  Activity: inactive
[10]
  Ratio: 1.9

## C[C@H]1[C@H]2C(=O)N(C)c3ccncc3[C@H]2CN1S(=O)(=O)c1ccc2c(c1)OCO2
[1]
  MEC: 0.025 µM
[2]
  microsomal CLint: 254 µL/min/mg
[3]
  Papp: 43.1 ×10⁻⁶ cm/s
Human MDR1
  efflux ratio: 1.6
[7]
  EC50: 50 nM
[8]
  Kd: 11 nM
[11]
  microsomal CLint: 83 µL/min/mg

— ChEMBL document CHEMBL3992512, “The Discovery and Hit-to-Lead Optimization of Tricyclic Sulfonamides as Potent and Efficacious Potentiators of Glycine Receptors” (J Med Chem, 2017)
